ChEMBL document CHEMBL1139401, “5-(4-Chlorophenyl)-5,6-dihydro-1,3-oxazepin-7(4H)-one derivatives as lipophilic cyclic analogues of baclofen: design, synthesis, and neuropharmacological evaluation” (2008)

Assays:
Assay type in all cases: functional
Conditions in all cases: route intraperitoneal
[1] = system: Mus musculus; experiment: Neuropharmacological effect in albino mouse assessed as endurance time at 3 mg/kg, ip after 45 mins by rotarod test
How it was run: (§1)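 For the rotarod, the cylinder was 6 cm diameter, 30 cm high and turned at 12 rpm. Male albino mice were trained the day before to stay on for 300 s, and those not reaching this were excluded. Endurance time (max 300 s) was measured 30, 45, 60 and 90 min after ip drug in DMSO or vehicle. Five mice per group; mean ± SEM.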

[2] = system: Mus musculus; experiment: Neuropharmacological effect in albino mouse assessed as endurance time at 3 mg/kg, ip after 60 mins by rotarod test; how it was run: as §1
[3] = system: Mus musculus; experiment: Neuropharmacological effect in albino mouse assessed as endurance time at 3 mg/kg, ip after 90 mins by rotarod test; how it was run: as §1
[4] = system: Mus musculus; experiment: Muscle relaxant activity in albino mouse at 3 mg/kg, ip after 30 mins by traction test; parameters: scale not given: the % may be the effect or the level left
How it was run: (§2)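 Traction test in male albino mice (20–25 g), five per group, given drug ip in DMSO. Success required touching the wire with at least one hind paw within 5 s; otherwise scored as failure. Mice were tested 30, 45, 60 and 90 min after dosing, immediately before the rotarod. Results are % successful, mean ± SEM.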

[5] = system: Mus musculus; experiment: Muscle relaxant activity in albino mouse at 3 mg/kg, ip after 45 mins by traction test; parameters: scale not given: the % may be the effect or the level left; how it was run: as §2
[6] = system: Mus musculus; experiment: Muscle relaxant activity in albino mouse at 3 mg/kg, ip after 60 mins by traction test; parameters: scale not given: the % may be the effect or the level left; how it was run: as §2
[7] = system: Mus musculus; experiment: Muscle relaxant activity in albino mouse at 3 mg/kg, ip after 90 mins by traction test; parameters: scale not given: the % may be the effect or the level left; how it was run: as §2
[8] = system: Mus musculus; experiment: Analgesic activity in albino mouse assessed as retention latency at 3 mg/kg, ip after 30 mins by hot plate test
How it was run: (§3)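 Male albino mice (20–25 g), five per group, given drug in DMSO ip; vehicle controls got DMSO alone. Mice were placed in a glass cylinder on a 54 °C metal plate. Latency to hind-paw lick or jump was recorded, with a 30 s cut-off. Testing was 30, 45, 60 and 90 min post-injection. Values are mean ± SEM.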

[9] = system: Mus musculus; experiment: Analgesic activity in albino mouse assessed as retention latency at 3 mg/kg, ip after 45 mins by hot plate test; how it was run: as §3
[10] = system: Mus musculus; experiment: Analgesic activity in albino mouse assessed as retention latency at 3 mg/kg, ip after 60 mins by hot plate test; how it was run: as §3
[11] = system: Mus musculus; experiment: Analgesic activity in albino mouse assessed as retention latency at 3 mg/kg, ip after 90 mins by hot plate test; how it was run: as §3
[12] = system: Mus musculus; experiment: Neuropharmacological effect in albino mouse assessed as onset of loss of righting reflex at 3 mg/kg, ip
How it was run: (§4)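 Male albino mice (20–25 g), five per group, injected ip (drug in DMSO). Loss of righting reflex was inability to right within 30 s, after which mice were laid supine in a 90° trough. Return was righting twice within 1 min. Onset was recorded, and duration was the time from loss to return. Values are mean ± SEM.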

[13] = system: Mus musculus; experiment: Neuropharmacological effect in albino mouse assessed as duration of loss of righting reflex at 3 mg/kg, ip; how it was run: as §4
[14] = system: Mus musculus; experiment: Neuropharmacological effect in albino mouse assessed as spontaneous locomotor activity at 3 mg/kg, ip after 30 mins
How it was run: (§5)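 Male albino mice (20–25 g), five per group, got ip drug in DMSO or DMSO vehicle and went back to their home cages. After 30, 45, 60 or 90 min each was placed alone in a Plexiglas box and spontaneous locomotor activity was recorded. Tests were run in the morning. Values are mean ± SEM.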

[15] = system: Mus musculus; experiment: Neuropharmacological effect in albino mouse assessed as spontaneous locomotor activity at 3 mg/kg, ip after 45 mins; how it was run: as §5
[16] = system: Mus musculus; experiment: Neuropharmacological effect in albino mouse assessed as spontaneous locomotor activity at 3 mg/kg, ip after 60 mins; how it was run: as §5
[17] = system: Mus musculus; experiment: Neuropharmacological effect in albino mouse assessed as spontaneous locomotor activity at 3 mg/kg, ip after 90 mins; how it was run: as §5
[18] = system: Mus musculus; experiment: Neuropharmacological effect in albino mouse assessed as endurance time at 3 mg/kg, ip after 30 mins by rotarod test; how it was run: as §1
[19] = system: Mus musculus; experiment: Decrease in cognitive impairment in albino mouse assessed as retention latency at 3 mg/kg, ip after 30 mins by passive avoidance reflex test
How it was run: (§6)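 Passive avoidance in male albino mice (20–25 g), five per group, housed singly from the day before training. Drug in DMSO was given ip 30, 45, 60 or 90 min before the training trial. Mice were put in the light side of a two-compartment apparatus and the door to the dark side was opened. The retention test next day used the shock generator off. Latency reported as mean ± SEM.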

[20] = system: Mus musculus; experiment: Decrease in cognitive impairment in albino mouse assessed as retention latency at 3 mg/kg, ip after 45 mins by passive avoidance reflex test; how it was run: as §6
[21] = system: Mus musculus; experiment: Decrease in cognitive impairment in albino mouse assessed as retention latency at 3 mg/kg, ip after 60 mins by passive avoidance reflex test; how it was run: as §6
[22] = system: Mus musculus; experiment: Decrease in cognitive impairment in albino mouse assessed as retention latency at 3 mg/kg, ip after 90 mins by passive avoidance reflex test; how it was run: as §6

Row | Compound | Activity [1] [s] | Activity [2] [s] | Activity [3] [s] | Activity [4] [%] | Activity [5] [%] | Activity [6] [%] | Activity [7] [%] | Activity [8] [s] | Activity [9] [s] | Activity [10] [s] | Activity [11] [s] | Activity [14] [m] | Activity [15] [m] | Activity [16] [m] | Activity [17] [m] | Activity [18] [s] | Activity [19] [s] | Activity [20] [s] | Activity [21] [s] | Activity [22] [s] | further results
1 | CCCCCCCCCCCC1=NCC(c2ccc(Cl)cc2)CC(=O)O1 (configuration not stated) | 188 | 178 | 145 | 45 | 43 | 40 | 40 | 7.82 | 13.21 | 18.56 | 24.43 | 20.12 | 16.21 | 14.11 | 15.66 | 232 | 152.34 | 114.73 | 88.14 | 72.45 | Activity [12]: 38.23 min; Activity [13]: 60.25 min
2 | CCCCCCCCC1=NCC(c2ccc(Cl)cc2)CC(=O)O1 (configuration not stated) | 300 | 300 | 300 | 100 | 100 | 100 | 100 | 8.12 | 8.22 | 9.23 | 9.33 | 45.24 | 43.46 | 42.79 | 40.13 | 300 | 163.33 | 163.23 | 160.43 | 164.56 | 
3 | CCCCCCCCCCCCCC1=NCC(c2ccc(Cl)cc2)CC(=O)O1 (configuration not stated) | 174 | 169 | 133 | 40 | 40 | 35 | 35 | 8.33 | 15.32 | 18.45 | 26.13 | 15.24 | 13.73 | 14.76 | 13.11 | 219 | 147.24 | 109.34 | 82.36 | 67.56 | Activity [12]: 32.16 min; Activity [13]: 75.93 min
4 | C=CCCCCCCCCC1=NCC(c2ccc(Cl)cc2)CC(=O)O1 (configuration not stated) | 198 | 185 | 155 | 55 | 50 | 50 | 53 | 8.32 | 14.34 | 19.73 | 21.42 | 25.36 | 20.56 | 19.43 | 18.56 | 222 | 148.82 | 118.32 | 95.35 | 95.45 | Activity [12]: 36.63 min; Activity [13]: 55.33 min
5 | CCCCCCCCCCC1=NCC(c2ccc(Cl)cc2)CC(=O)O1 (configuration not stated) | 300 | 300 | 300 | 100 | 100 | 100 | 100 | 8.12 | 8.22 | 9.23 | 9.33 | 45.24 | 43.46 | 42.79 | 40.13 | 300 | 163.53 | 163.23 | 160.43 | 164.56 | 
6 | O=C1CC(c2ccc(Cl)cc2)CN=C(Cc2ccccc2)O1 (configuration not stated) | 185 | 0 | 0 | 27 | 25 | 25 | 22 | 9.53 | 15.38 | 25.63 | 28.73 | 0 | 0 | 0 | 0 | 234 | 125.64 | 106.56 | 70.34 | 65.34 | Activity [12]: 42.12 min; Activity [13]: 112.36 min
7 | CCCCCCCC/C=C/CCCCCCCC1=NCC(c2ccc(Cl)cc2)CC(=O)O1 (configuration not stated) | 175 | 155 | 128 | 35 | 35 | 33 | 31 | 9.34 | 15.77 | 23.61 | 28.43 | 11.45 | 9.33 | 10.61 | 9.25 | 198 | 146.23 | 110.36 | 75.44 | 68.44 | Activity [12]: 38.65 min; Activity [13]: 93.37 min
8 | NCC(CC(=O)O)c1ccc(Cl)cc1 (configuration not stated) [BACLOFEN] | 225 | 234 | 254 | 50 | 52 | 53 | 53 | 13.42 | 15.35 | 14.36 | 14.22 | 30.21 | 28.48 | 30.76 | 35.64 | 214 | 125.34 | 121.46 | 121.44 | 128.56 | Activity [12]: 20.24 min; Activity [13]: 35.23 min
9 | CCCCCCCC1=NCC(c2ccc(Cl)cc2)CC(=O)O1 (configuration not stated) | 300 | 300 | 300 | 100 | 100 | 100 | 100 | 8.12 | 8.22 | 9.23 | 9.33 | 45.24 | 43.46 | 42.79 | 40.13 | 300 | 163.23 | 163.23 | 160.43 | 164.56 | 
10 | CC1=NCC(c2ccc(Cl)cc2)CC(=O)O1 (configuration not stated) | 300 | 300 | 300 | 100 | 100 | 100 | 100 | 8.12 | 8.22 | 9.22 | 9.33 | 45.24 | 43.46 | 42.79 | 40.13 | 300 | 163.23 | 163.23 | 160.43 | 164.56 | 
